# Measles CPE: protection of cells from measles virus | Measles virus-infected cells, CPE protection, absorbance | protection (pct of control), % at 4 µM | 1.5% of 140,000 active; in the data active means protection mostly above about 24%, no sharp cut-off; inactive means mostly below about 26%
# Yeast lifespan up: extends the lifespan of yeast. S. cerevisiae growth with nicotinamide, OD615; deaD strain in restrictive glucose medium. inhibition of the nicotinamide effect, % at 10 µM. 0.68% of 130,000 active;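 active means inhibition above a set limit, placed 3 SD over the median of all compounds, cut at about 26% in these data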
#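 Assay system: engineered S. cerevisiae DeaD replicative-lifespan strain, galactose-grown log-phase cells; Buffer or medium: CSMM-D glucose medium, restrictive; Probe or stimulus: nicotinamide 1.5 mM; Compound: single dose 10 µM compound, 0.25% DMSO; Schedule: 4 h preincubation then 48 h treatment at 30 °C; Technique: OD615 measurement.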
# Yeast growth inh: reduces growth of yeast BB579 in restrictive medium; S. cerevisiae BB579 growth, OD615, 48 h; inhibition, % at 10 µM; 0.51% of 140,000 active;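 active means inhibition above a set limit, 3 SD over the mean compound inhibition, cut at about 44% in these data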
#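 System: Saccharomyces cerevisiae DeaD strain BB579, replicative lifespan model yeast | Buffer or medium: Restrictive glucose-based CSMM-D medium | Times: 4 h preincubation and 48 h exposure at 30 °C | Detection: OD615 turbidity measurement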
# RAM network inh: yeast RAM network inhibition; S. cerevisiae dse1pr::URA3 reporter, 5-FOA growth OD615, 2 d; analog-sensitive cbk1-as2 kinase mutant strain; inhibition, % at 50 µM; 1.8% of 190,000 active;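 active means inhibition above a set limit, 3 SD over mean compound inhibition, cut at about 8.4% in these data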;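 further: inhibition rescues growth on 5-FOA so higher OD means more RAM inhibition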
# WT yeast gro inh: growth inhibition of WT yeast, mitochondrial fusion screen. 2.1% of 190,000 active. mitochondrial fusion phenotypic screen, WT strain. inhibition, % at 10 µM. AID 1362; in the data active means inhibition above about 58%; tested in S. cerevisiae
# hDAT+cocaine: human DAT dopamine uptake with cocaine, either direction; Q01959; LLC-PK1 hDAT cells, [14C]-dopamine uptake with cocaine IC80; actives deviate in either direction; B-score at 10 µM; 1.3% of 110,000 active;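 active means Z score or B-score, a plate-position-corrected score, falls beyond the plate's 99.7% confidence bounds, in either direction; inactive means both scores lie inside the 99.7% bounds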
# Target sequence (Q01959 whole entry, looked up): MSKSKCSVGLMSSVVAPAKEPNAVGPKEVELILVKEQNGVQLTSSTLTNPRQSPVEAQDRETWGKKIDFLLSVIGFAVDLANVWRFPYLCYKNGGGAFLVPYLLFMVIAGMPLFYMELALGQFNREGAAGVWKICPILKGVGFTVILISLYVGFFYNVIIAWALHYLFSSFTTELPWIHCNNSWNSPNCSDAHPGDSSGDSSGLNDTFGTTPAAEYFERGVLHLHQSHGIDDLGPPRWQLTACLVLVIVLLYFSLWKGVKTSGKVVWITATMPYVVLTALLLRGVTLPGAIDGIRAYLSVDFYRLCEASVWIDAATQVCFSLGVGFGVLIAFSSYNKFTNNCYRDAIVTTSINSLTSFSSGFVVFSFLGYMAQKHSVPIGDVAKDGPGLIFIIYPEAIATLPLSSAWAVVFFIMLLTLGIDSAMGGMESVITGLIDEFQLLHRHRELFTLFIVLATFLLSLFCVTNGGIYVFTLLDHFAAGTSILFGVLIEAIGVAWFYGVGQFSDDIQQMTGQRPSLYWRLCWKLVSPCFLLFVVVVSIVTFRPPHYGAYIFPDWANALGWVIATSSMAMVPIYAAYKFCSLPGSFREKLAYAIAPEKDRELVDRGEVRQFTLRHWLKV
# Numbers stand for hits; 0 = inactive; - = no result shown. Only some compounds are listed: those with a hit (about 6.1% of all), similar ones and a draw of the others.
SMILES,Measles CPE,Yeast lifespan up,Yeast growth inh,RAM network inh,WT yeast gro inh,hDAT+cocaine
O=C(CC(NC(=O)c1ccccc1Cl)c1ccccc1)NCCc1ccc(Cl)cc1 (stereo unspecified),41,0,0,0,0,-
CCC(=O)NC(/C=C/c1ccccc1)c1cc([N+](=O)[O-])c2cccnc2c1O (stereo unspecified),0,0,0,11,0,-
CCOC(=O)C1=C(Nc2ccc(Br)cc2)CC(C)(O)C(C(=O)OCC)C1c1ccccc1 (stereo unspecified),-,0,0,0,0,0
CCOC(=O)/C(=N\Nc1ccc(OC)cc1)c1csc(Nc2ccccc2)n1,0,0,0,10.9,0,0
Cc1ccc(NC(=S)N(C)Cc2cn(C)c3ccccc23)cc1,0,0,0,0,0,-
O=c1[nH]c(=O)n(Cc2ccccc2)c2c1C(C(F)(F)F)(C(F)(F)F)N=C(c1ccco1)N2,0,0,0,0,0,0
COc1cccc(-c2ccc(-c3noc(-c4ccccc4F)n3)c(OC)n2)c1,0,0,0,11,0,0
Cc1noc(NS(=O)(=O)c2ccc(N/C=C\C(=O)c3ccncc3)cc2)c1C,0,0,0,0,0,0
O=C1NCCN(Cc2cccc(Oc3ccccc3)c2)C1CC(=O)N1CCCO1 (stereo unspecified),-,-,-,0,0,-
Cc1oc2c(cc(NS(=O)(=O)c3ccc4c5c(cccc35)C(=O)N4)c3ccccc32)c1C(=O)OC(C)C,0,0,0,9.2,0,-
CC1CCc2nc(/C(C#N)=C/c3ccncc3)sc2C1 (stereo unspecified),-,-,-,0,0,-
NS(=O)(=O)c1ccc(NC(=S)NC2CC2)cc1,-,-,-,0,0,-
COc1ccc(/C=N/N2C(=O)C3C4C=CC(CC4)C3C2=O)c(OC)c1 (stereo unspecified),-,-,-,0,0,-
CCNc1nc(NCC)n2c(SCC(=O)Nc3ccccc3[N+](=O)[O-])nnc2n1,0,0,0,0,0,-
Nc1c(-c2ccccc2)c(CSc2nc3ccccc3[nH]2)nn1-c1ccc(Cl)cc1,0,0,0,0,72,-
Cc1cc(C)n(C(=O)CNC(=O)Cc2ccccc2)n1,0,0,0,0,0,0
C/C(=N\NC(=O)C1CCCN(S(=O)(=O)c2ccccc2)C1)c1ccncc1 (stereo unspecified),0,0,0,0,0,0
CCOC(=O)c1cnn(-c2nc(-c3ccccc3)cs2)c1C(F)(F)F,0,0,0,10.2,0,0
NC(N)=NC(N)=Nc1ccc(SC(F)(F)F)cc1,23.8,0,0,0,0,-
Cc1cc[n+](-c2nc([O-])sc2/C=N/Nc2ccc([N+](=O)[O-])cc2)cc1,49,0,0,0,0,0
Cc1nn(CC(=O)Nc2sc3c(c2C#N)CCC(C(C)(C)C)C3)c(C)c1[N+](=O)[O-] (stereo unspecified),0,0,0,0,0,0
CC(C)C[C@H](N)c1nnc(S(=O)(=O)Cc2ccc(F)cc2)o1,0,0,0,0,0,0
Cc1nc2ccc(NC(=O)c3cccc(C(F)(F)F)c3)cc2o1,61,0,0,0,0,0
O=C(Nc1nc(-c2nc3ccccc3s2)cs1)c1ccco1,49,0,0,0,0,0
COc1ccc(C2=NN(C(=O)CSc3ncccn3)C(c3ccc(OC)cc3)C2)cc1 (stereo unspecified),63,0,0,0,0,-
SMILES,Measles CPE,Yeast lifespan up,Yeast growth inh,RAM network inh,WT yeast gro inh,hDAT+cocaine
O=C1c2ccccc2-c2nc3ccccc3nc21,0,0,85,0,0,0
Cc1cc(F)ccc1NCC(=O)Nc1ccccc1Br,49.8,0,0,0,0,-
CNC(=S)NNS(=O)(=O)c1ccc(OC)cc1OC,-,-,-,0,0,-
O=C(O)c1cccc(N/N=C/c2sc(N3CCOCC3)nc2-c2ccccc2)c1,0,0,0,0,0,-
Cc1ccc(CNC(=S)Nc2ccc(C)c([N+](=O)[O-])c2)cc1,-,0,0,0,0,-
C=CCN(c1cccc(C(F)(F)F)c1)S(=O)(=O)c1cccc(C(=O)OCC(=O)NC(N)=O)c1,0,0,0,9.1,0,-
Cc1ccc(-c2csc3ncnc(SCC(=O)c4ccc5c(c4)OCCO5)c23)cc1,0,0,0,0,0,0
Clc1c(-c2nnc3n2CCCCC3)sc2ccccc12,0,0,0,0,0,0
COC(=O)c1[nH]c2ccc(F)cc2c1NS(=O)(=O)c1ccc(F)c(C)c1,0,0,0,10.5,0,-
CC(C)C(=O)NC(c1cccs1)c1cc([N+](=O)[O-])c2cccnc2c1O (stereo unspecified),0,0,0,0,0,-
CCOc1ccc2nc(NC(=O)c3ccoc3C)sc2c1,0,0,0,0,79,0
Cc1cc(C)c(NC(=S)NCCCSC2CCCCC2)c(C)c1,-,-,-,0,75,-
CC(C)C1COC(c2cccc3ccccc23)=N1 (stereo unspecified),0,0,0,0,0,3
Cc1cc(C(C)(C)C)ccc1OCCn1ccnc1,0,0,0,0,72,0
Clc1ccc(-c2nnc(-c3ccc(Br)cc3)c(N3CCSCC3)n2)cc1,0,0,0,0,0,0
O=c1[nH]c(=O)n(Cc2ccco2)c2c1C(C(F)(F)F)(C(F)(F)F)N=C(c1ccc(F)cc1)N2,0,0,0,8.8,0,0
CC(=O)NCCn1c(SCc2cc(F)ccc2F)nc2ccccc2c1=O,40.5,0,0,0,0,0
Cc1cccc(C(=O)CC(=O)c2cc(Cl)ccc2O)c1,0,0,83,0,61,0
CC(=O)Nc1ccc(S(=O)(=O)N(c2cccnc2)S(=O)(=O)c2ccc(NC(C)=O)cc2)cc1,0,-,0,10.0,0,0
COC(=O)C(O)(CC(=O)Nc1ccc(OC)cc1)C(F)(F)F (stereo unspecified),0,-,0,0,0,0
CSc1nc(-c2ccc(Cl)cc2Cl)[nH]c(=O)c1C#N,55,0,0,0,0,-
COC(=O)Oc1ccc(/C=N/NC(=O)CSCc2ccc(Cl)cc2)cc1OC,0,0,0,0,0,-
COc1ccc(N=C2SC(C(=O)N3CCN(c4ccccc4)CC3)CC(=O)N2C)cc1 (stereo unspecified),-,-,-,0,0,0
COc1ccc(CNC(=O)c2ccc(S(=O)(=O)N3CCCC3)cc2)cc1OC,0,0,0,0,0,0
Cc1nc(N2CCN(S(=O)(=O)c3ccccc3C#N)CC2)c2c(-c3cccs3)csc2n1,-,-,-,0,0,-
SMILES,Measles CPE,Yeast lifespan up,Yeast growth inh,RAM network inh,WT yeast gro inh,hDAT+cocaine
O=C(Nc1nnc(Cc2ccc([N+](=O)[O-])cc2)s1)Nc1ccccc1F,-,-,-,0,0,-
CC(C)Cn1c(-c2cccs2)nc2nc3ccccc3nc21,0,0,0,0,0,0
COc1ccc2[nH]c3c(NCCC4=CCCCC4)ncnc3c2c1,-,-,-,0,84.2,-
O=C(CCc1c[nH]c2ccccc12)NCC1CCCO1 (stereo unspecified),0,0,0,0,0,0
O=c1cc(C(Cl)(Cl)Cl)oc2c1ccc1ccccc12,0,0,0,0,78.2,0
Cc1nn(Cc2ccc(C(=O)N3N=C(C(F)F)CC3(O)C(F)F)o2)c(C)c1[N+](=O)[O-] (stereo unspecified),0,0,0,0,0,-
COc1ccc([N+](=O)[O-])cc1N/C(=N/S(=O)(=O)c1ccccc1)c1ccccc1,-,-,-,0,0,-
CCc1c(C)sc(NC(=O)Cn2nc(C(F)(F)F)c3c2CCCC3)c1C#N,0,0,0,0,0,0
N#Cc1c(SCc2cccc(Cl)c2)sc(C(=O)c2ccccc2)c1N,0,0,0,0,0,0
CNC(=O)/C=C/c1cccc(C(F)(F)F)c1,52.9,0,0,0,0,-

# Screening data deposited in PubChem by several laboratories.
